# Shown are actives, neighbours in structure and some others; about 2.3% of the full set was active somewhere.
# HCV core dimer – HCV core protein dimerization inhibition | inhibition, % at 5 µM | actives 0.33% (n = 300,000) | TR-FRET GST/Flag-core106 dimerization, 1536-well;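 active means inhibition above the mean of all tested compounds plus 3 SD, set per screening campaign, cut at about 45% in these data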
#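 Material: GST/Flag-tagged HCV core106 proteins. Incubation: 4 h, 22.5 °C incubation. Read-out basis: inhibition (%) from 671 over 617 nm ratio. Measured by: TR-FRET, excitation 340 nm, emission 617 and 671 nm.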
# GPR7 antag – antagonists of human GPR7 (neuropeptides B/W receptor 1). actives 1.1% (n = 290,000). GPR7-expressing cells, fluorescence antagonist assay. inhibition, % at 4.4 µM; in the data active means inhibition above about 16%, passing the limit was not always enough;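 further: cells stimulated with the agonist NPW; 0% = agonist with vehicle and 100% = vehicle without agonist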
# ZTA DNA inh – ZTA (EBV) inhibition in EBNA-1 counter-screen; P03206; ZTA-DNA binding, fluorescence polarization; inhibition, % at 11 µM; actives 0.15% (n = 320,000); AID 2234; in the data active means inhibition above about 33%
# Target sequence (P03206 whole entry, looked up): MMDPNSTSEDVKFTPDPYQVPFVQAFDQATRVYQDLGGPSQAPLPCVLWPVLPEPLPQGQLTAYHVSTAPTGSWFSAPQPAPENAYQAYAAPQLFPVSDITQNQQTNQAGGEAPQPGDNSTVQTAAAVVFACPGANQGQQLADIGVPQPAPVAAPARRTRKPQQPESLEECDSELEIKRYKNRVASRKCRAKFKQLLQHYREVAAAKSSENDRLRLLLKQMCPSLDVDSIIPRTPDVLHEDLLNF
# EBNA-1 inh – blocks EBNA-1 binding to DNA | AID 1950 | actives 0.34% (n = 300,000) | EBNA-1 DNA binding, fluorescence polarization | inhibition, % at 14.8 µM; in the data active means inhibition above about 28%
# EBV gp42 block – blocks Epstein-Barr virus glycoprotein 42 binding | actives 0.42% (n = 220,000) | Fluorescence polarization binding assay, mP read-out | inhibition, % (tested at 21.74 µM) | Q1HVG2; in the data active means inhibition above about 50%
# Target sequence (Q1HVG2 whole entry, looked up): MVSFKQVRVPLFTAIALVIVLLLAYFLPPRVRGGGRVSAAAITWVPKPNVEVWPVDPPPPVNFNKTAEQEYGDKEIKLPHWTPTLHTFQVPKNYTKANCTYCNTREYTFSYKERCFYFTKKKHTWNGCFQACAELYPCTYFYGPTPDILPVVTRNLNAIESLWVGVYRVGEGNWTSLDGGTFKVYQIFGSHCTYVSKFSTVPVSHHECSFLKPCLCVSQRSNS
# HCV NS3 hel inh – blocks Hepatitis C virus NS3 helicase unwinding. actives 0.56% (n = 290,000). NS3 helicase DNA unwinding, Cy5 molecular beacon fluorescence. inhibition, % at 10.9 µM;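 active means inhibition above the mean of all tested compounds plus 3 SD, set per campaign, cut at about 35% in these data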;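 further: 0% = DMSO wells and 100% = thioflavine S control wells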
#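 assay system = NS3 helicase fragment of HCV | buffer or medium = MOPS pH 6.5, MgCl2, DTT, Tween20, BSA | timing = 60 min unwinding reaction at 25 °C after ATP addition | signal = Cy5 beacon fluorescence read at start and 1 h | read-out basis = % inhibition of unwinding | control set = low DMSO, high thioflavine S at 110 µM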
# NS3 hel confirm – confirmation of Hepatitis C virus NS3 helicase inhibitors | shares compounds with HCV NS3 hel inh | actives 31% (n = 1,600) | inhibition, % at 10.9 µM | NS3 helicase DNA unwinding, Cy5 molecular beacon fluorescence;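 active means inhibition above the mean of all tested compounds plus 3 SD, cutoff set per campaign, cut at about 36% in these data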
# DNA FID counter – displaces DNA intercalator in HCV helicase counter-screen; inhibition, % at 7.9 µM; AID 1945; DNA fluorescent intercalator displacement, fluorescence; actives 4% (n = 1,600); shares compounds with HCV NS3 hel inh; in the data active means inhibition above about 37%;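 further: 0% = vehicle and 100% = reference compound; higher means more displacement of ethidium bromide from the DNA hairpin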
# DNA FID DR – displaces fluorescent intercalator from DNA, HCV helicase counter-screen | fluorescent intercalator displacement from DNA, fluorescence | IC50, µM | shares compounds with HCV NS3 hel inh | 120 tested, under 10 active; call rule not given here
# An asterisk follows results filed as active; / = no result given.
SMILES,HCV core dimer,GPR7 antag,ZTA DNA inh,EBNA-1 inh,EBV gp42 block,HCV NS3 hel inh,NS3 hel confirm,DNA FID counter,others
Cc1ccc(C)c(N2CCN(C(=O)C3CCCN(S(=O)(=O)c4c(C)noc4C)C3)CC2)c1 (centres undefined),6,3,-6,-1,-5,-6,/,/,
N#Cc1c(NC(=O)CSc2nnc(-c3ccccc3)o2)sc2c1CCCC2,-23,-1,10,-2,-12,26,/,/,
NS(=O)(=O)c1ccc2nc(NC(=O)c3ccc4ncsc4c3)sc2c1,-2,-2,-11,7,/,44*,42*,11,DNA FID DR=>79
C=C1c2cccc(O)c2C(O)=C2C(=O)[C@]3(O)C(O)=C(C(N)=O)C(=O)[C@@H](N(C)C)[C@@H]3[C@@H](O)[C@H]12,-8,1,31,13,-13,85*,55*,17,DNA FID DR=>79
CCOc1ccccc1CNS(=O)(=O)c1cnc[nH]1,2,-8,24,-3,/,-1,/,/,
O=C1OC(c2ccco2)=N/C1=C\c1ccc(-c2cccc(C(F)(F)F)c2)o1,17,4,2,0,-92,37*,47*,-4,DNA FID DR=>79
Cc1ccc(C(=O)NN2C(=O)/C(=C/c3cccn3C)SC2=S)cc1,-23,-1,-29,-8,-97,-6,/,/,
CCOC(=O)Cn1c(=NC(=O)C2COc3ccccc3O2)sc2cc(S(N)(=O)=O)ccc21 (centres undefined),19,3,6,4,1,56*,7,-26,
Oc1cccc(C=Nc2cccc3ccccc23)c1O,10,-2,3,-15,/,46*,-1,14,
COCCCN1C(=O)C(=O)/C(=C(/O)c2ccc(S(=O)(=O)N3CCCCC3)cc2)C1c1ccc(F)cc1 (centres undefined),3,9,5,-5,/,44*,-4,-29,
O=C(NC1CCCC1)c1cc(=O)[nH]c2ccccc12,-4,3,11,2,/,15,/,/,
CC(C)N1C(=O)CC(Nc2cccc3cccc(N)c23)C1=O (centres undefined),/,-9,/,/,5,40*,-15,10,
O=C(NC1(Cc2ccccc2)CCN(CCc2cccs2)C1=O)c1ccccc1 (centres undefined),/,/,6,/,/,/,/,/,
COc1cccc(/C=C/C(=O)OCC(=O)Nc2cccc(S(=O)(=O)N(C)C)c2)c1,3,-18,-10,4,-6,-7,/,/,
CCOc1cccc(C2/C(=C(/O)c3ccc4c(c3)CC(C)O4)C(=O)C(=O)N2Cc2cccnc2)c1 (centres undefined),5,-1,-4,13,/,10,/,/,
Oc1c(Cl)cc(Cl)cc1/C=N/NC(=S)NC1CC2C=CC1C2 (centres undefined),11,-15,22,-4,-6,48*,52*,8,DNA FID DR=>79
CC1CCCN(C(=O)C2CCN(c3ncnc4c3nc3n4CCCCC3)CC2)C1 (centres undefined),6,-12,1,-1,/,-4,/,/,
COc1cc(OC)c2c(O)c3c(c(-c4c5c(c(O)c6c(OC)cc(OC)cc46)CO[C@@H](C)[C@H]5O)c2c1)[C@H](O)[C@H](C)OC3,54*,-14,-2,18,13,36*,69*,-20,
CCOC(=O)c1cnc2c(ccc3ccccc32)c1NCCN(C)C,3,-3,5,-1,/,36*,7,75*,
COc1ccc(CCNC(=O)C(=O)NCC2OCCN2S(=O)(=O)c2ccccc2)cc1 (centres undefined),14,-5,1,3,/,37*,-12,-47,
O=C1NC(=O)/C(=C\c2ccccc2Oc2ccc(F)c(F)c2)S1,18,-8,8,-2,10,55*,26,-1,
O=C(COc1ccc2c(c1)OCO2)Nc1ccccc1F,-2,-1,-6,12,12,9,/,/,
O=C(O)CC(c1cccc2ccccc12)n1cccc1 (centres undefined),-4,1,-19,2,2,67*,-20,1,
Cc1nnc(SCC2=C(C(=O)O)N3C(=O)C(NC(=O)Cn4nc(C(F)F)c(Cl)c4C)C3SC2)s1 (centres undefined),-2,13,8,-1,-6,45*,38*,-22,
COc1ccc(-c2cn(Cc3ccc([N+](=O)[O-])cc3)nn2)cc1,-19,19,-4,8,/,26,/,/,
SMILES,HCV core dimer,GPR7 antag,ZTA DNA inh,EBNA-1 inh,EBV gp42 block,HCV NS3 hel inh,NS3 hel confirm,DNA FID counter,others
O=C(O)/C(=C\c1ccco1)NC(=O)c1cccc2ccccc12,0,-6,-1,0,7,53*,-8,1,
CC1(C)CC2c3cccc(C(=O)O)c3C(=O)N2c2c1ccc1ccccc21 (centres undefined),7,-1,17,8,-4,6,/,/,
O=c1cc2oc3cc(O)c(O)cc3c(-c3ccccc3[N+](=O)[O-])c-2cc1O,-29,2,-2,3,/,64*,109*,31,DNA FID DR=>79
CC(C)CC(=O)Nc1nc(-c2ccc(S(=O)(=O)N3CCOCC3)cc2)cs1,/,-4,/,/,/,1,/,/,
CCC(C)(C)C(=O)Nc1ncc(S(=O)(=O)c2ccc([N+](=O)[O-])cc2)s1,9,25,-11,-2,-13,-4,/,/,
CCOc1ccc2nc(SCC(=O)c3ccc(O)cc3O)sc2c1,2,11,1,-20,/,2,/,/,
CCOc1ccccc1/C=N/NC(=O)c1cccc(S(=O)(=O)N(CC)CC)c1,8,0,17,7,4,-9,/,/,
O=C(O)c1cccc2c1C(=O)c1ccc(-c3ccc(F)cc3F)cc1S2(=O)=O,/,/,-7,/,/,/,/,/,
CC(=O)OCC1=C(C(=O)O)N2C(=O)C(NC(=O)Cn3nc(C(F)F)c(Cl)c3C)C2SC1 (centres undefined),2,-17,8,-7,3,40*,18,-9,
Cc1nn(-c2ccccc2)c2c1C1(C(=O)N(C)c3ccccc31)C(C#N)=C(N)O2 (centres undefined),-11,-3,-6,2,-10,42*,-21,-27,
CCCCc1ncc(CN2CCC(CC3CCCCO3)(C(=O)OCC)CC2)[nH]1 (centres undefined),-2,8,1,-16,-25,-2,/,/,
COc1ccc(/C=N\NC(=O)c2ccccc2)cc1COc1ccc(F)cc1,2,0,-16,-7,/,46*,-12,-35,
CCN(CC)S(=O)(=O)c1ccc(OC)c(NC(=O)/C=C/c2ccco2)c1,0,17,3,-5,-11,63*,-17,-20,
Cc1ccc(N2CC(C(=O)Nc3ccc(N4CCOCC4)cc3)CC2=O)cc1C (centres undefined),-4,21,8,-10,/,39*,-6,-30,
CC1(C)CC(=O)C=C(c2ccc3ccccc3c2)C1,/,/,-14,/,/,/,/,/,
O=C(N=Nc1c(O)[nH]c2ccccc12)c1ccc2c(c1)OCO2,-13,-13,1,-1,-4,1,/,/,

# High-throughput results from PubChem BioAssay.
